Laboratory results taken from ChEMBL document CHEMBL1138555, “N-acylated and N,N'-diacylated imidazolidine-2-thione derivatives and N,N'-diacylated tetrahydropyrimidine-2(1H)-thione analogues: synthesis and antiproliferative activity” (Eur J Med Chem, 2009).

Experiments:
MOLT-4 = test: Growth inhibition of human MOLT4 cells after 48 hrs by sulforhodamine B assay; format: functional; conditions: MOLT-4, 48 h
Summary of the method: (§1)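 NCI screen panel. Five 10-fold concentrations from 10^-4 to 10^-8 M. Exposure for the last 48 h of a 72 h incubation. Growth estimated by sulforhodamine B protein assay. GI50 is the concentration giving 50% growth inhibition. Where that level was not reached or was exceeded, the value is given as above or below the highest or lowest concentration tested.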

SNB-75 = test: Growth inhibition of human SNB75 cells after 48 hrs by sulforhodamine B assay; format: functional; conditions: SNB-75, 48 h
Summary of the method: (§2)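 NCI in vitro panel screen. Compounds tested at five 10-fold dilutions, 10^-4 to 10^-8 M. Cells in 96-well plates were exposed for the last 48 h of a 72 h incubation. Viability/growth was read by sulforhodamine B protein assay. GI50 is the concentration giving 50% growth inhibition. Values beyond the tested range are reported as greater or less than the maximum or minimum concentration.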

BT-549 = test: Growth inhibition of human BT549 cells after 48 hrs by sulforhodamine B assay; format: functional; conditions: BT-549, 48 h; summary of the method: as §1
SN12C = test: Growth inhibition of human SN12C cells after 48 hrs by sulforhodamine B assay; format: functional; summary of the method: as §2
U-251 = test: Growth inhibition of human U251 cells after 48 hrs by sulforhodamine B assay; format: functional; conditions: U-251, 48 h; summary of the method: as §2
SF-539 = test: Growth inhibition of human SF539 cells after 48 hrs by sulforhodamine B assay; format: functional; conditions: SF-539, 48 h; summary of the method: as §1
UO-31 = test: Growth inhibition of human UO31 cells after 48 hrs by sulforhodamine B assay; format: functional; conditions: UO-31, 48 h; summary of the method: as §2
OVCAR-8 = test: Growth inhibition of human OVCAR8 cells after 48 hrs by sulforhodamine B assay; format: functional; conditions: OVCAR-8, 48 h; summary of the method: as §1
UACC-62 = test: Growth inhibition of human UACC62 cells after 48 hrs by sulforhodamine B assay; format: functional; conditions: UACC-62, 48 h; summary of the method: as §2
NCI-H522 = test: Growth inhibition of human NCI-H522 cells after 48 hrs by sulforhodamine B assay; format: functional; conditions: NCI-H522, 48 h; summary of the method: as §1
IGROV-1 = test: Growth inhibition of human IGROV1 cells after 48 hrs by sulforhodamine B assay; format: functional; conditions: IGROV-1, 48 h; summary of the method: as §1
OVCAR-4 = test: Growth inhibition of human OVCAR4 cells after 48 hrs by sulforhodamine B assay; format: functional; conditions: OVCAR-4, 48 h; summary of the method: as §1
OVCAR-3 = test: Growth inhibition of human OVCAR-3 cells after 48 hrs by sulforhodamine B assay; format: functional; conditions: OVCAR-3, 48 h; summary of the method: as §1
SK-MEL-2 = test: Growth inhibition of human SK-MEL-2 cells after 48 hrs by sulforhodamine B assay; format: functional; conditions: SK-MEL-2, 48 h; summary of the method: as §1
NCI-H460 = test: Growth inhibition of human NCI-H460 cells after 48 hrs by sulforhodamine B assay; format: functional; conditions: NCI-H460, 48 h; summary of the method: as §1
T47D = test: Growth inhibition of human T47D cells after 48 hrs by sulforhodamine B assay; format: functional; summary of the method: as §2
HT-29 = test: Growth inhibition of human HT-29 cells after 48 hrs by sulforhodamine B assay; format: functional; conditions: HT-29, 48 h; summary of the method: as §1
MT4 = test: Antiproliferative activity against human MT4 cells assessed as reduction of growth by MTT assay; format: functional, cell-based
Summary of the method: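 MT-4 lymphoblastoid T cells (ATCC) in RPMI 1640 with 10% FCS, penicillin/streptomycin, checked for mycoplasma. 1 × 10⁴ mock-infected cells per well with serial dilutions from a 100 mM DMSO stock. Incubated 4 days at 37 °C, viable cells counted by MTT. IC50 versus untreated controls by linear regression. Mean of three separate experiments.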

HCT-15 = test: Growth inhibition of human HCT15 cells after 48 hrs by sulforhodamine B assay; format: functional; conditions: HCT-15, 48 h; summary of the method: as §1
NCI/ADR-RES = test: Growth inhibition of human NCI/ADR-RES cells after 48 hrs by sulforhodamine B assay; format: functional; summary of the method: as §1
A498 = test: Growth inhibition of human A498 cells after 48 hrs by sulforhodamine B assay; format: functional; conditions: A498, 48 h; summary of the method: as §1
CCRF-CEM = test: Growth inhibition of human CCRF-CEM cells after 48 hrs by sulforhodamine B assay; format: functional; summary of the method: as §1
[1] = Growth inhibition of human […] cells after 48 hrs by sulforhodamine B assay; format: functional; summary of the method: as §1
EKVX = test: Growth inhibition of human EKVX cells after 48 hrs by sulforhodamine B assay; format: functional; summary of the method: as §1
SF-268 = test: Growth inhibition of human SF268 cells after 48 hrs by sulforhodamine B assay; format: functional; conditions: SF-268, 48 h; summary of the method: as §1
HOP-92 = test: Growth inhibition of human HOP92 cells after 48 hrs by sulforhodamine B assay; format: functional; conditions: HOP-92, 48 h; summary of the method: as §1
786-0 = test: Growth inhibition of human 786-0 cells after 48 hrs by sulforhodamine B assay; format: functional; conditions: 786-0, 48 h; summary of the method: as §1
HCT-116 = test: Growth inhibition of human HCT116 cells after 48 hrs by sulforhodamine B assay; format: functional; conditions: HCT-116, 48 h; summary of the method: as §1
DU-145 = test: Growth inhibition of human DU145 cells after 48 hrs by sulforhodamine B assay; format: functional; conditions: DU-145, 48 h; summary of the method: as §1
HL-60(TB) = test: Growth inhibition of human HL-60(TB) cells after 48 hrs by sulforhodamine B assay; format: functional; conditions: HL-60, 48 h
Summary of the method: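 NCI 60-cell-line screen protocol: cells exposed to compound at five 10-fold dilutions from 10^-4 to 10^-8 M for the last 48 h of a 72 h incubation. Sulforhodamine B protein assay estimated viability/growth. GI50 (50% growth inhibition) derived; where not reached or exceeded, reported as greater or less than the highest or lowest concentration tested.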

PC-3 = test: Growth inhibition of human PC3 cells after 48 hrs by sulforhodamine B assay; format: functional; conditions: PC-3, 48 h; summary of the method: as §1
Malme-3M = test: Growth inhibition of human MALME-3M cells after 48 hrs by sulforhodamine B assay; format: functional; summary of the method: as §1
NCI-H23 = test: Growth inhibition of human NCI-H23 cells after 48 hrs by sulforhodamine B assay; format: functional; conditions: NCI-H23, 48 h; summary of the method: as §1
HOP-62 = test: Growth inhibition of human HOP62 cells after 48 hrs by sulforhodamine B assay; format: functional; conditions: HOP-62, 48 h; summary of the method: as §1
UACC-257 = test: Growth inhibition of human UACC257 cells after 48 hrs by sulforhodamine B assay; format: functional; conditions: UACC-257, 48 h; summary of the method: as §2
SK-MEL-28 = test: Growth inhibition of human SK-MEL-28 cells after 48 hrs by sulforhodamine B assay; format: functional; conditions: SK-MEL-28, 48 h; summary of the method: as §1
LOX IMVI = test: Growth inhibition of human LOXIMVI cells after 48 hrs by sulforhodamine B assay; format: functional; summary of the method: as §1
RXF 393 = test: Growth inhibition of human RXF393 cells after 48 hrs by sulforhodamine B assay; format: functional; conditions: RXF 393, 48 h; summary of the method: as §1
MCF7 = test: Growth inhibition of human MCF7 cells after 48 hrs by sulforhodamine B assay; format: functional; conditions: MCF7, 48 h; summary of the method: as §1
OVCAR-5 = test: Growth inhibition of human OVCAR5 cells after 48 hrs by sulforhodamine B assay; format: functional; conditions: OVCAR-5, 48 h; summary of the method: as §1
SNB-19 = test: Growth inhibition of human SNB19 cells after 48 hrs by sulforhodamine B assay; format: functional; conditions: SNB-19, 48 h; summary of the method: as §2

O=C(c1cccs1)N1CCN(C(=O)c2cccs2)C1=S
GI50 (MOLT-4): 3.2 µM
GI50 (SNB-75): 1.4 µM
GI50 (BT-549): 10 µM
GI50 (SN12C): 2.6 µM
GI50 (U-251): 7.9 µM
GI50 (SF-539): 1.8 µM
GI50 (UO-31): 2.3 µM
GI50 (OVCAR-8): 5.3 µM
GI50 (UACC-62): 12.3 µM
GI50 (NCI-H522): 3.8 µM
GI50 (IGROV-1): 9.6 µM
GI50 (OVCAR-4): 18.8 µM
GI50 (OVCAR-3): 3.5 µM
GI50 (SK-MEL-2): 12.6 µM
GI50 (NCI-H460): 18.7 µM
GI50 (T47D): 4.6 µM
GI50 (HT-29): 11.9 µM
IC50 (MT4): 11 µM
GI50 (HCT-15): 5.3 µM
GI50 (NCI/ADR-RES): 19.1 µM
GI50 (A498): 15.1 µM
GI50 (CCRF-CEM): 2.1 µM
GI50 [1]: 1.2 µM
GI50 (EKVX): 15.9 µM
GI50 (SF-268): 8.2 µM
GI50 (HOP-92): 7.2 µM
GI50 (786-0): 2.4 µM
GI50 (HCT-116): 11.4 µM
GI50 (DU-145): 3.3 µM
GI50 (HL-60(TB)): 2.2 µM
GI50 (PC-3): 6.1 µM
GI50 (Malme-3M): 10.3 µM
GI50 (NCI-H23): 10.6 µM
GI50 (HOP-62): 6.7 µM
GI50 (UACC-257): 7.5 µM
GI50 (SK-MEL-28): 3.8 µM
GI50 (LOX IMVI): 2.9 µM
GI50 (RXF 393): 2.9 µM
GI50 (MCF7): 3.2 µM
GI50 (OVCAR-5): 17.1 µM
GI50 (SNB-19): 14.4 µM

O=C(c1ccco1)N1CCN(C(=O)c2ccco2)C1=S
GI50 (MOLT-4): 0.3 µM
GI50 (SNB-75): 10.4 µM
GI50 (BT-549): 4.6 µM
GI50 (SN12C): 3.5 µM
GI50 (U-251): 9 µM
GI50 (SF-539): 3 µM
GI50 (UO-31): 3.7 µM
GI50 (OVCAR-8): 8.8 µM
GI50 (UACC-62): 3.2 µM
GI50 (NCI-H522): 3.1 µM
GI50 (IGROV-1): 6.7 µM
GI50 (OVCAR-4): 15.6 µM
GI50 (OVCAR-3): 2.7 µM
GI50 (SK-MEL-2): 14.2 µM
GI50 (NCI-H460): 3.3 µM
GI50 (T47D): 4.9 µM
GI50 (HT-29): 5 µM
IC50 (MT4): 7.4 µM
GI50 (HCT-15): 4.1 µM
GI50 (NCI/ADR-RES): 15.6 µM
GI50 (A498): 16.6 µM
GI50 (CCRF-CEM): 1.2 µM
GI50 [1]: 2 µM
GI50 (EKVX): 13.4 µM
GI50 (SF-268): 2.7 µM
GI50 (HOP-92): 12.7 µM
GI50 (786-0): 3.3 µM
GI50 (HCT-116): 7.3 µM
GI50 (DU-145): 2.7 µM
GI50 (HL-60(TB)): 4 µM
GI50 (PC-3): 3.9 µM
GI50 (Malme-3M): 3.7 µM
GI50 (NCI-H23): 19.5 µM
GI50 (HOP-62): 8.7 µM
GI50 (UACC-257): 4.6 µM
GI50 (SK-MEL-28): 5.5 µM
GI50 (LOX IMVI): 3.4 µM
GI50 (RXF 393): 3.6 µM
GI50 (MCF7): 3 µM
GI50 (OVCAR-5): 17.8 µM
GI50 (SNB-19): 25.4 µM
